According to ChEMBL document CHEMBL3351823, “Synthesis and biological evaluations of new analogs of 2-methoxyestradiol: inhibitors of tubulin and angiogenesis” (Eur J Med Chem, 2014):
The source made the active and inactive calls. The rule behind the calls is not given here.

Columns and labels:
[1] = Anticancer activity against human WM35 cells assessed as cell growth inhibition after 5 days by MTT assay; type: functional, cell-based; conditions: WM35, 120 h
K562 = assay: Anticancer activity against human K562 cells assessed as cell growth inhibition after 5 days by MTT assay; type: functional, cell-based; conditions: K562, 120 h
How it was run: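 Compounds dissolved in DMSO and serially diluted in medium. Equal volume added to cells at about 40,000 cells/ml, set by doubling time. K562 grown in RPMI with 2-mercaptoethanol, L-glutamine and 10% FCS, no antibiotics. Drug-free wells served as control. Growth read on a plate reader; IC50 taken graphically as % of control growth. Three experiments run in duplicate.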

[2] = Anticancer activity against human OVCAR3 cells assessed as cell growth inhibition after 5 days by MTT assay; type: functional, cell-based; conditions: OVCAR-3, 120 h
[3] = Antiangiogenic activity in BAECs after 18 hrs by extracellular matrix assay; type: functional, Bos taurus; conditions: baec
How it was run: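 Extracellular matrix thawed at 4 °C, 50 µl per well, set 10 min at 37 °C. Solid wells incubated 30 min with BAECs (30,000 cells/well), then given analogs at the same concentration. IC50 from three experiments run in duplicate.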

Tubulin = Tubulin (Sus scrofa, UniProt P02554+P02550); assay: Inhibition of porcine brain tubulin polymerization after 60 mins
How it was run: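 Wells pre-chilled at 4 °C for 30 min. Mixture of Mes buffer pH 6.6 with MgCl2, GTP, tubulin (50 µl of 11 mg/ml in Mes buffer) and test compound in DMSO. Absorbance recorded at 25 °C over 60 min. Change in optical density compared with untreated controls.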

[4] = target: T1, Estrogen receptor (Homo sapiens) (UniProt P03372); assay: Agonist activity at estrogen receptor (unknown origin) expressed in rat PC12 cells coexpressing ER-luc at 10 uM after 24 hrs; type: cell-based; conditions: PC-12
T1 sequence (whole entry): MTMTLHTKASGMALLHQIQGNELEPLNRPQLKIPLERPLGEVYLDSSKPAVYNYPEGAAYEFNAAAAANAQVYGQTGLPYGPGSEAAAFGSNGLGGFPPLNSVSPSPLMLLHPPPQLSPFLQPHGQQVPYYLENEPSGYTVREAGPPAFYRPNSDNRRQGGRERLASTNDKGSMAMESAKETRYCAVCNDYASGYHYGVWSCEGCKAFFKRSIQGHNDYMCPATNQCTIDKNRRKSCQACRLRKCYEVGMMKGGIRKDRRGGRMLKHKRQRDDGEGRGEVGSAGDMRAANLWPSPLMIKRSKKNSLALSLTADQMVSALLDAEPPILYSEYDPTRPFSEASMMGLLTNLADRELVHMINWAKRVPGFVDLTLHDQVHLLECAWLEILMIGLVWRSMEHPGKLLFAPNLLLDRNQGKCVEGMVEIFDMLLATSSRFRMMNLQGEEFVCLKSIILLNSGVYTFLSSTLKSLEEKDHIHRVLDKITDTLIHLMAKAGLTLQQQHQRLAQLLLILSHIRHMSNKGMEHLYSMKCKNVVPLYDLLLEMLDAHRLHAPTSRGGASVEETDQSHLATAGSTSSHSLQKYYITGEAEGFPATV
How it was run: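 PC-12 cells plated at 7 × 10⁴ cells/ml, 37 °C, 5% CO₂; co-transfected with ERE-luc and ER one day after plating (liposome complexes in serum-free DMEM, serum medium restored after 3 h). Treated next day for 24 h; 0.1% DMSO solvent control, 17-β-estradiol positive control. Luciferase read with 1 mM luciferin, normalised to Renilla; 2 independent experiments, n = 3–5.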

Structure (SMILES)	IC50 (K562) [nM]	IC50 [3] [nM]	IC50 (Tubulin) [µM]	Activity [4]	IC50 [1] [nM]	IC50 [2] [nM]
COc1cc2c(cc1O)CC[C@@H]1[C@@H]2CC[C@]2(C)C(c3ccc4ccncc4c3)=CC[C@@H]12	> 10000	> 10000	–	–	> 10000	> 10000
COc1cc2c(cc1O)CC[C@@H]1[C@@H]2CC[C@]2(C)[C@@H](c3ccc4cnccc4c3)CC[C@@H]12	700	600	2.1	–	900	500
COc1cc2c(cc1O)CC[C@@H]1[C@@H]2CC[C@]2(C)[C@@H](c3cccnc3)CC[C@@H]12	1100	5200	5.1	inactive	1900	800
COc1cc2c(cc1O)CC[C@@H]1[C@@H]2CC[C@]2(C)C(c3ccncc3)=CC[C@@H]12	900	600	4.1	–	1000	1200
COc1cc2c(cc1O)CC[C@@H]1[C@@H]2CC[C@]2(C)C(c3cccc4ncccc34)=CC[C@@H]12	1100	2000	3.1	–	2900	1200
COc1cc2c(cc1O)CC[C@@H]1[C@@H]2CC[C@]2(C)[C@@H](c3cccc4c3CCCN4)CC[C@@H]12	1300	3300	3.7	inactive	1900	1500
COc1cc2c(cc1O)CC[C@@H]1[C@@H]2CC[C@]2(C)[C@@H](O)CC[C@@H]12 [2-METHOXYESTRADIOL]	800	3200	2.2	–	2100	1200
COc1cc2c(cc1O)CC[C@@H]1[C@@H]2CC[C@]2(C)C(c3cccnc3)=CC[C@@H]12	> 10000	> 10000	–	inactive	> 10000	> 10000
COc1cc2c(cc1O)CC[C@@H]1[C@@H]2CC[C@]2(C)[C@@H](c3cncc4c3CCCC4)CC[C@@H]12	500	1100	2.5	inactive	900	400
COc1cc2c(cc1O)CC[C@@H]1[C@@H]2CC[C@]2(C)[C@@H](c3ccc4ccncc4c3)CC[C@@H]12	> 10000	3300	> 10	–	> 10000	> 10000

Now from value to compound, other results behind:

IC50 (K562) [nM]	IC50 [3] [nM]	IC50 (Tubulin) [µM]	Activity [4]	Structure (SMILES)	IC50 [1] [nM]	IC50 [2] [nM]
1400	4200	5.8	–	COc1cc2c(cc1O)CC[C@@H]1[C@@H]2CC[C@]2(C)[C@@H](c3ccncc3)CC[C@@H]12	1600	1000
2100	1300	8.1	–	COc1cc2c(cc1O)CC[C@@H]1[C@@H]2CC[C@]2(C)[C@@H](c3cccc4cnccc34)CC[C@@H]12	4100	3000
500	800	4.8	inactive	COc1cc2c(cc1O)CC[C@@H]1[C@@H]2CC[C@]2(C)C(c3cncc4ccccc34)=CC[C@@H]12	700	400
> 10000	> 10000	–	–	COc1cc2c(cc1O)CC[C@@H]1[C@@H]2CC[C@]2(C)C(c3ccccc3)=CC[C@@H]12	> 10000	> 10000
400	700	2.2	–	COc1cc2c(cc1O)CC[C@@H]1[C@@H]2CC[C@]2(C)C(c3ccc4cnccc4c3)=CC[C@@H]12	1000	200
3100	2400	7.2	–	COc1cc2c(cc1O)CC[C@@H]1[C@@H]2CC[C@]2(C)C(c3cccc4cnccc34)=CC[C@@H]12	5100	3900
